Laboratory results as given in ChEMBL document CHEMBL3526134, “Molecular mechanism of altered ezetimibe disposition in nonalcoholic steatohepatitis” (Drug Metab Dispos, 2012).
Active and inactive are the calls of the source. No cut-off for these calls is given here.

Key:
[1] = Drug level in methionine and choline deficient fed Sprague-Dawley rat urine treated with ezetimibe at 10 mg/kg, iv after 120 mins by LC-MS/MS method; type: ADME, organism-based; set-up: dose 10 mg/kg, route intravenous; settings: in vivo, 2 h
Outline: (§1)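 After 8 weeks MCD diet, male SD rats under urethane received EZE 10 mg/kg i.v. through femoral vein cannula (ethanol/propylene glycol/PEG 400/water vehicle; n=3-5). Terminal urine taken by bladder puncture at 120 min; EZE and β-glucuronidase-hydrolysed total EZE measured by LC-MS/MS; glucuronide by difference.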

[2] = Drug level in methionine and choline deficient fed Sprague-Dawley rat bile treated with ezetimibe at 10 mg/kg, iv after 30 to 90 mins by LC-MS/MS method; type: ADME, organism-based; set-up: dose 10 mg/kg, route intravenous; settings: in vivo
Outline: (§2)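 Male SD rats (200-250 g) on MCD diet 8 weeks, urethane-anesthetized (1.2 g/kg i.p.), femoral vein/artery and bile duct cannulated, core temperature maintained. EZE 10 mg/kg i.v. via femoral vein in 10% ethanol/40% propylene glycol/30% PEG 400/20% water (n=3-5). Bile collected at 15-min intervals over 120 min; total EZE after β-glucuronidase (50°C, 60 min) and EZE by LC-MS/MS; glucuronide = total minus parent.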

[3] = Drug level in methionine and choline deficient fed Sprague-Dawley rat urine at 10 mg/kg, iv after 120 mins by LC-MS/MS method; type: ADME, organism-based; set-up: dose 10 mg/kg, route intravenous; settings: in vivo, 2 h; outline: as §1
[4] = Drug metabolism in methionine and choline deficient fed Sprague-Dawley rat urine assessed as ezetimibe glucuronide formation at 10 mg/kg, iv after 120 mins by LC-MS/MS method; type: ADME, organism-based; set-up: dose 10 mg/kg, route intravenous; settings: in vivo, 2 h; outline: as §1
[5] = tested on: Rattus norvegicus; experiment: Effect on total bile acid levels in Sprague-Dawley rat nonalcoholic steatohepatitis model at 10 mg/kg, po after 120 mins by spectrophotometry; type: functional, organism-based; set-up: dose 10 mg/kg
[6] = tested on: Rattus norvegicus; experiment: Effect on total bile acid levels in Sprague-Dawley rat nonalcoholic steatohepatitis model at 10 mg/kg, iv after 120 mins by spectrophotometry; type: functional, organism-based; set-up: dose 10 mg/kg
[7] = tested on: Plasma; experiment: Drug level in methionine and choline deficient fed Sprague-Dawley rat plasma at 10 mg/kg, po after 40 mins by LC-MS/MS method; type: ADME, organism-based; set-up: dose 10 mg/kg, route oral; settings: in vivo
Outline: (§3)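 Cannulated, urethane-anesthetized male SD rats after 8 weeks MCD diet given EZE 10 mg/kg orally in 0.25% carboxymethylcellulose (n=3-5). Plasma collected from 2 to 120 min post-dose; total EZE (after β-glucuronidase, 50°C 60 min) and parent EZE quantified by LC-MS/MS; glucuronide = total minus parent. Mean ± SEM.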

[8] = tested on: Plasma; experiment: Drug metabolism in methionine and choline deficient fed Sprague-Dawley rat plasma assessed as ezetimibe glucuronide formation at 10 mg/kg, po after 40 mins by LC-MS/MS method; type: ADME, organism-based; set-up: dose 10 mg/kg, route oral; settings: in vivo; outline: as §3
[9] = tested on: Plasma; experiment: Drug level in methionine and choline deficient fed Sprague-Dawley rat plasma at 10 mg/kg, po after 120 mins by LC-MS/MS method; type: ADME, organism-based; set-up: dose 10 mg/kg, route oral; settings: in vivo, 2 h; outline: as §3
[10] = tested on: Plasma; experiment: Drug metabolism in methionine and choline deficient fed Sprague-Dawley rat plasma assessed as ezetimibe glucuronide formation at 10 mg/kg, po after 120 mins by LC-MS/MS method; type: ADME, organism-based; set-up: dose 10 mg/kg, route oral; settings: in vivo, 2 h; outline: as §3
[11] = tested on: Plasma; experiment: Drug level in methionine and choline deficient fed Sprague-Dawley rat plasma at 10 mg/kg, iv after 40 mins by LC-MS/MS method; type: ADME, organism-based; set-up: dose 10 mg/kg, route intravenous; settings: in vivo
Outline: (§4)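 MCD-diet (8 weeks) male SD rats under urethane, femoral artery/vein and bile duct cannulated; EZE 10 mg/kg i.v. bolus via femoral vein in ethanol/propylene glycol/PEG 400/water vehicle (n=3-5). Arterial plasma sampled from 2 to 120 min; 25 µL plasma analysed by LC-MS/MS with and without β-glucuronidase pre-hydrolysis; glucuronide calculated by difference. Mean ± SEM.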

[12] = tested on: Plasma; experiment: Drug metabolism in methionine and choline deficient fed Sprague-Dawley rat plasma assessed as ezetimibe glucuronide formation at 10 mg/kg, iv after 40 mins by LC-MS/MS method; type: ADME, organism-based; set-up: dose 10 mg/kg, route intravenous; settings: in vivo; outline: as §4
[13] = tested on: Plasma; experiment: Drug level in methionine and choline deficient fed Sprague-Dawley rat plasma at 10 mg/kg, iv after 120 mins by LC-MS/MS method; type: ADME, organism-based; set-up: dose 10 mg/kg, route intravenous; settings: in vivo, 2 h; outline: as §4
[14] = tested on: Plasma; experiment: Drug metabolism in methionine and choline deficient fed Sprague-Dawley rat plasma assessed as ezetimibe glucuronide formation at 10 mg/kg, iv after 120 mins by LC-MS/MS method; type: ADME, organism-based; set-up: dose 10 mg/kg, route intravenous; settings: in vivo, 2 h; outline: as §4
[15] = Drug level in methionine and choline deficient fed Sprague-Dawley rat bile at 10 mg/kg, po after 120 mins by LC-MS/MS method; type: ADME, organism-based; set-up: dose 10 mg/kg, route oral; settings: in vivo, 2 h
Outline: (§5)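 Male SD rats (200-250 g) fed MCD diet 8 weeks, urethane-anesthetized with femoral and bile duct cannulae. EZE 10 mg/kg by oral gavage in 0.25% carboxymethylcellulose (n=3-5). Bile taken at 15-min intervals to 120 min; samples ±β-glucuronidase hydrolysis (50°C, 60 min), hydroxychalcone internal standard, LC-MS/MS on C18 gradient; glucuronide derived as total minus unconjugated EZE.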

[16] = Drug metabolism in methionine and choline deficient fed Sprague-Dawley rat bile assessed as ezetimibe glucuronide formation at 10 mg/kg, po after 120 mins by LC-MS/MS method; type: ADME, organism-based; set-up: dose 10 mg/kg, route oral; settings: in vivo, 2 h; outline: as §5
[17] = Drug level in methionine and choline deficient fed Sprague-Dawley rat bile at 10 mg/kg, iv after 30 to 90 mins by LC-MS/MS method; type: ADME, organism-based; set-up: dose 10 mg/kg, route intravenous; settings: in vivo; outline: as §2
[18] = Drug metabolism in methionine and choline deficient fed Sprague-Dawley rat bile assessed as ezetimibe glucuronide formation at 10 mg/kg, iv after 30 to 90 mins by LC-MS/MS method; type: ADME, organism-based; set-up: dose 10 mg/kg, route intravenous; settings: in vivo; outline: as §2
[19] = Drug level in methionine and choline deficient fed Sprague-Dawley rat urine at 10 mg/kg, po after 120 mins by LC-MS/MS method; type: ADME, organism-based; set-up: dose 10 mg/kg, route oral; settings: in vivo, 2 h
Outline: (§6)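 MCD-fed (8 weeks) male SD rats, urethane-anesthetized and cannulated, dosed EZE 10 mg/kg by gavage in 0.25% carboxymethylcellulose (n=3-5). Urine collected by bladder puncture 120 min post-dose; parent and total EZE (after β-glucuronidase, 50°C, 60 min) by LC-MS/MS, glucuronide calculated as their difference.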

[20] = Drug metabolism in methionine and choline deficient fed Sprague-Dawley rat urine assessed as ezetimibe glucuronide formation at 10 mg/kg, po after 120 mins by LC-MS/MS method; type: ADME, organism-based; set-up: dose 10 mg/kg, route oral; settings: in vivo, 2 h; outline: as §6

Drug metabolism [1] | Drug metabolism [2] | Drug uptake [3] | Drug metabolism [4] | Drug uptake [7] | Drug metabolism [8] | Drug uptake [9] | Drug metabolism [10] | Drug uptake [11] | Drug metabolism [12] | Drug uptake [13] | Drug metabolism [14] | Drug uptake [15] | Drug metabolism [16] | Drug uptake [17] | Drug metabolism [18] | Drug uptake [19] | Drug metabolism [20] | SMILES | Activity [5] | Activity [6]
metabolite_detected | metabolite_not_detected |  |  |  |  |  |  |  |  |  |  |  |  |  |  |  |  | O=C(O)[C@H]1O[C@@H](Oc2ccc([C@@H]3[C@@H](CC[C@H](O)c4ccc(F)cc4)C(=O)N3c3ccc(F)cc3)cc2)[C@H](O)[C@@H](O)[C@@H]1O |  | 
 |  | Active | metabolite_detected | Active | metabolite_detected | Active | metabolite_detected | Active | metabolite_detected | Active | metabolite_detected | Active | metabolite_detected | Not Active | metabolite_not_detected | Active | metabolite_detected | O=C1[C@H](CC[C@H](O)c2ccc(F)cc2)[C@@H](c2ccc(O)cc2)N1c1ccc(F)cc1 [EZETIMIBE] | inactive | inactive
